Among the data in ChEMBL document CHEMBL3596100, “The synthesis and biological activity of novel anthracenone-pyranones and anthracenone-furans” (Bioorg Med Chem, 2015) are GI50 values, retold here.

SMILES strings stand for the structures.

Test [1] can be described thus: Growth inhibition of human BE(2)-C cells after 72 hrs by MTT assay. The format is functional. In outline:
(§1)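 Cells kept in DMEM with 10% FBS, glutamine, penicillin/streptomycin at 37 °C, 5% CO2; plated in duplicate at 2500–4000 cells/well, dosed 24 h later during log growth. After 72 h drug exposure, MTT read at 540 nm. […] Assays in triplicate, standard error reported.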
Background: Formazan colour is commonly taken as a measure of viable cells.

Test [2] is described as follows: Growth inhibition of human SJ-G2 cells after 72 hrs by MTT assay. The format is functional. The following applies: SJ-G2, 72 h. In outline:
as §1

Test [3] in a line: Growth inhibition of mouse SMA cells after 72 hrs by MTT assay. The format is functional. The procedure, abridged:
as §1

Test [4] can be described thus: Growth inhibition of human MIA cells after 72 hrs by MTT assay. The format is functional. The procedure, abridged: as §1
The test system of a further test is A2780. As to the kind of experiment: Growth inhibition of human A2780 cells after 72 hrs by MTT assay. Particulars: A2780, 72 h. Format: functional. The procedure, abridged:
as §1

In another test the test system is DU-145. As to the kind of experiment: Growth inhibition of human DU145 cells after 72 hrs by MTT assay. The following applies: DU-145, 72 h. The format is functional. In outline: as §1
The next test relates to A-431. As to the kind of experiment: Growth inhibition of human A431 cells after 72 hrs by MTT assay. Format: functional. The following applies: A-431, 72 h. The procedure, abridged:
as §1

A further test relates to HT-29. The test can be described thus: Growth inhibition of human HT-29 cells after 72 hrs by MTT assay. Format: functional. Particulars: HT-29, 72 h. In outline: as §1
For the next test, the system named is MCF7. The test can be described thus: Growth inhibition of human MCF7 cells after 72 hrs by MTT assay. Format: functional. The following applies: MCF7, 72 h. In outline: as §1
Test [5] can be described thus: Growth inhibition of human H460 cells after 72 hrs by MTT assay. Format: functional. The following applies: NCI-H460, 72 h. In outline: as §1
Test [6] can be described thus: Growth inhibition of human U87 cells after 72 hrs by MTT assay. The format is functional, U-87MG ATCC. The following applies: U-87 MG. In outline: as §1

A word on the GI50: it is the concentration giving 50% growth inhibition. Lower therefore signals more potent growth inhibition. For `Cc1cc2c(c3oc(=O)c(CCCC#N)cc13)C(=O)c1c(O)cccc1C2=O`, the GI50 was found to be 11 µM in test [1]; 22 µM in test [2]; 9.8 µM in [3]; 15 µM in [4]; 10 µM in the test with A2780; 3.2 µM in the test with DU-145. The GI50 in the test on A-431 worked out at 12 µM; in the test with HT-29 it was 14 µM; with MCF7, 12 µM; in test [5] it was 9 µM; in [6], 11 µM.

On to `CC(=O)c1cc2c(C)cc3c(c2o1)C(=O)c1c(OC(C)C)cccc1C3=O`, for which the concentration for 50% growth inhibition (GI50) in [1] stood at 4.6 µM; in test [2] it was 2.2 µM; in test [3], 2.3 µM; in test [4], 9.7 µM; in the test on A2780, 5 µM; with DU-145, 1.9 µM. The GI50 is 5.8 µM in the test on A-431; 9.7 µM with HT-29; 3.5 µM in the test on MCF7; 17 µM in [5]; 8.4 µM in [6].

With `Cc1cc2c(c3oc(CCCC#N)cc13)C(=O)c1c(OC(C)C)cccc1C2=O`, the GI50 in test [1] came to 23 µM; in test [2] it was 8.4 µM; in test [3], 10 µM; in test [4] it was 10 µM; in the test on A2780, 6.4 µM; in the test on DU-145, 7.7 µM. In addition, the GI50 was determined as 9.8 µM with A-431; 11 µM with HT-29; 5.9 µM in the test with MCF7; 9.4 µM in test [5]; 6.1 µM in test [6].

On to `Cc1cc2c(c3oc(C(=O)c4ccccc4)cc13)C(=O)c1c(OC(C)C)cccc1C2=O`, for which the GI50 in [1] is 0.83 µM; in [2] it was 36 µM; in test [3] it was 2.2 µM; in test [4], 1.7 µM; in the test with A2780 it was 2.1 µM; with DU-145, 0.95 µM. Besides, the GI50 with A-431 was found to be 1.77 µM; in the test with HT-29, 1.4 µM; with MCF7, 1.1 µM; in test [5] it was 2.9 µM; in test [6], 2.3 µM.

On to `Cc1cc2c(c3oc(CCCCl)cc13)C(=O)c1c(O)cccc1C2=O`, for which the GI50 in [1] was 0.38 µM; in test [2] it was 37 µM; in test [3] it was 0.69 µM; in [4], 0.55 µM; in the test on A2780, 0.45 µM; in the test on DU-145, 0.44 µM. Also, the GI50 was found to be 0.59 µM in the test with A-431; 1.9 µM in the test with HT-29; 0.66 µM in the test with MCF7; 1.9 µM in test [5]; 0.97 µM in test [6].

Turning to `Cc1cc2c(c3oc(CCC(F)(F)F)cc(=O)c13)C(=O)c1c(O)cccc1C2=O`, the concentration for 50% growth inhibition (GI50) in [1] stood at 0.2 µM; in [2] it was 0.49 µM; in test [3], 0.48 µM; in [4], 0.28 µM; in the test on A2780, 0.34 µM; in the test on DU-145, 0.29 µM. Further, the GI50 in the test with A-431 turned out to be 0.51 µM; in the test with HT-29 it was 0.94 µM; in the test on MCF7 it was 0.28 µM; in test [5], 0.87 µM; in test [6], 2.9 µM.

As for `C=C(C)c1cc(=O)c2c(C)cc3c(c2o1)C(=O)c1c(O)cccc1C3=O`, the GI50 in [1] amounted to 5.9 µM; in test [2] it was 4.7 µM; in test [3] it was 1.7 µM; in test [4] it was 2 µM; in the test with A2780, 1.6 µM; in the test on DU-145, 1.5 µM. Also, the GI50 in the test with A-431 came out at 1.8 µM; in the test with HT-29, 1.6 µM; in the test on MCF7 it was 1.4 µM; in test [5], 3.9 µM; in [6], 3.4 µM.

As for `CCCc1cc(=O)c2c(C)cc3c(c2o1)C(=O)c1c(O)cccc1C3=O`, the GI50 was 1.8 µM in test [1]; 1.7 µM in test [2]; 1.5 µM in [3]; 1.7 µM in [4]; 2.4 µM in the test with A2780; 1.2 µM in the test on DU-145. For the same compound, the GI50 worked out at 1.6 µM in the test on A-431; 3.2 µM in the test with HT-29; 1.8 µM with MCF7; 1.4 µM in test [5]; 2.8 µM in test [6].

Regarding `Cc1cc2c(c3oc(=O)c([Si](C)(C)C)cc13)C(=O)c1c(OC(C)C)cccc1C2=O`, the GI50 in [1] came to 28 µM; in test [2], 14 µM; in [3], 11 µM; in [4] it was 11 µM; in the test with A2780 it was 13 µM; with DU-145 it was 27 µM. The concentration for 50% growth inhibition (GI50) in the test with A-431 is 19 µM; in the test with HT-29, 11 µM; in the test with MCF7, 13 µM; in [5], 21 µM; in test [6], 19 µM.

With `Cc1cc2c(c3oc(CCCC#N)cc13)C(=O)c1c(O)cccc1C2=O`, the GI50 in [1] stood at 0.99 µM; in test [2], 32 µM; in test [3] it was 5.4 µM; in test [4] it was 2.6 µM; in the test on A2780 it was 6.5 µM; in the test on DU-145 it was 0.46 µM. The GI50 worked out at 13 µM in the test with A-431; 1.9 µM in the test on HT-29; 4.7 µM in the test with MCF7; 15 µM in test [5]; 11 µM in [6].

For `CCCCCCc1cc2c(C)cc3c(c2o1)C(=O)c1c(O)cccc1C3=O`, the GI50 stood at 21 µM in test [1]; 32 µM in [2]; 9.3 µM in test [3]; 13 µM in test [4]; 12 µM in the test with A2780; 25 µM in the test on DU-145. Further, the GI50 in the test with A-431 was determined as 18 µM; with HT-29, 17 µM; with MCF7, 15 µM; in test [5], 17 µM; in test [6], 25 µM.

Turning to `Cc1cc2c(c3oc(=O)cc(CCCCl)c13)C(=O)c1c(OC(C)C)cccc1C2=O`, the GI50 came to 27 µM in test [1]; 27 µM in [2]; 16 µM in [3]; 17 µM in test [4]; 12 µM in the test on A2780; 24 µM in the test with DU-145. For the same compound, the GI50 with A-431 is 12 µM; with HT-29, 24 µM; in the test with MCF7 it was 8.8 µM; in test [5], 25 µM; in test [6], 12 µM.

As to `Cc1cc2c(c3oc(CCCCl)cc13)C(=O)c1c(OC(C)C)cccc1C2=O`, the concentration for 50% growth inhibition (GI50) in test [1] was 43 µM; in test [2] it was 25 µM; in test [3], 22 µM; in test [4] it was 34 µM; in the test with A2780, 11 µM; with DU-145, 25 µM. The GI50 in the test on A-431 is 23 µM; in the test with HT-29 it was 18 µM; with MCF7, 13 µM; in [5] it was 27 µM; in test [6], 18 µM.

`Cc1cc2c(c3oc(C(C)O)cc13)C(=O)c1c(OC(C)C)cccc1C2=O` (centres undefined): the GI50 in test [1] stood at 20 µM; in test [2], 14 µM; in test [3], 29 µM; in test [4], 19 µM; in the test with A2780, 16 µM; in the test on DU-145, 28 µM. The GI50 in the test on A-431 is 19 µM; with HT-29, 24 µM; in the test on MCF7 it was 24 µM; in [5] it was 17 µM; in test [6], 35 µM.

`CCc1cc(=O)c2c(C)cc3c(c2o1)C(=O)c1c(OC)cccc1C3=O`: the GI50 came to 4.1 µM in [1]; 4.3 µM in [2]; 6.5 µM in test [3]; 5.4 µM in [4]; 5.3 µM in the test on A2780; 4.8 µM in the test with DU-145. The GI50 with A-431 stood at 5.7 µM; in the test with HT-29, 4.5 µM; with MCF7 it was 4.1 µM; in test [5], 4.8 µM; in test [6], 14 µM.

`Cc1cc2c(c3oc(=O)c(C(C)(C)O)cc13)C(=O)c1c(OC(C)C)cccc1C2=O`: the GI50 in [1] worked out at 27 µM; in test [2] it was 14 µM; in test [3], 30 µM; in [4], 23 µM; in the test with A2780 it was 28 µM; in the test on DU-145, 40 µM. The GI50 came out at 19 µM with A-431; 30 µM in the test on HT-29; 20 µM in the test with MCF7; 22 µM in test [5]; 30 µM in test [6].

In the case of `Cc1cc2c(c3oc(C(C)O)cc13)C(=O)c1c(O)cccc1C2=O` (centres undefined), the GI50 is 19 µM in test [1]; 17 µM in test [2]; 12 µM in [3]; 15 µM in test [4]; 7.3 µM with A2780; 28 µM in the test on DU-145. In addition, the GI50 in the test with A-431 was 9 µM; in the test on HT-29, 13 µM; with MCF7, 21 µM; in test [5] it was 17 µM; in test [6], 20 µM.

In the case of `CCCCCC(=O)c1cc2c(C)cc3c(c2o1)C(=O)c1c(OC(C)C)cccc1C3=O`, the GI50 in test [1] is 0.75 µM; in [2] it was 4.2 µM; in test [3], 1.8 µM; in test [4] it was 1.1 µM; in the test on A2780, 2.3 µM; with DU-145, 0.85 µM. The GI50 in the test on A-431 came out at 1.4 µM; in the test on HT-29, 0.88 µM; in the test with MCF7, 2 µM; in [5], 6.8 µM; in [6], 4.2 µM.

On to `CC(=O)c1cc2c(C)cc3c(c2o1)C(=O)c1c(O)cccc1C3=O`, for which the GI50 in test [1] is 2.9 µM; in [2], 1.8 µM; in test [3] it was 1.5 µM; in [4], 9.5 µM; in the test on A2780, 2 µM; with DU-145, 2 µM. Also, the GI50 turned out to be 4.8 µM in the test with A-431; 4.7 µM in the test on HT-29; 2.1 µM in the test on MCF7; 9.6 µM in test [5]; 5.5 µM in test [6].
